Laboratory results reported in ChEMBL document CHEMBL4325922, “Restoring Let-7 microRNA Biogenesis Using a Small-Molecule Inhibitor of the Protein-RNA Interaction” (ACS Med Chem Lett, 2018).
Active and inactive are the calls of the source. The calls are words filed in the database; no cut-off is given here.

What was measured:
[1] = biological target: T1, Protein lin-28 homolog A (Homo sapiens, UniProt Q9H9Z2); assay: Binding affinity to recombinant human N-terminal His6-tagged Lin28a expressed in Escherichia coli Rosetta2 (DE3) pLysS by surface plasmon resonance analysis
T1 sequence (Q9H9Z2 whole entry): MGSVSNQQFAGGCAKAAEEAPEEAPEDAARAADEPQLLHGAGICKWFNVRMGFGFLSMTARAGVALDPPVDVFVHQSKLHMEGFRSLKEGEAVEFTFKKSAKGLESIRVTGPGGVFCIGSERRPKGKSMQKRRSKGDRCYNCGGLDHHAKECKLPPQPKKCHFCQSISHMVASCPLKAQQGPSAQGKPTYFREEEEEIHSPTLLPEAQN
Outline: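 Surface plasmon resonance detecting direct binding of analyte to immobilized Lin28a, run at concentrations from 0.31 to 10 μM; binding read as a dose–response curve and Rmax calculated.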

[2] = biological target: T2, Protein lin-28 homolog A/B (Homo sapiens) (UniProt Q6ZN17+Q9H9Z2); assay: Inhibition of Lin28a/Lin28b in human paclitaxel-resistant JAR cells assessed as reduction in MDR1 expression at 10 uM measured after 24 hrs by Western blot analysis
T2 sequence (Q6ZN17 whole entry, looked up, one chain of several): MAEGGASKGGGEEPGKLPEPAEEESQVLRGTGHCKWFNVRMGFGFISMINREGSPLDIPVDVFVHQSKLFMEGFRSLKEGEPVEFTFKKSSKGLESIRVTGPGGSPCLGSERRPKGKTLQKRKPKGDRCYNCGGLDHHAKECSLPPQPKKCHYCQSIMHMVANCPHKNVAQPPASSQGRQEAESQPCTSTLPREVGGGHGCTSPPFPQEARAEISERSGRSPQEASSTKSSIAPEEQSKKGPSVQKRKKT

[3] = biological target: T2, Protein lin-28 homolog A/B (Homo sapiens); assay: Inhibition of Lin28a/Lin28b in human JAR cells assessed as reduction in IMP1 expression at 5 to 10 uM after 24 hrs by Western blot analysis; format: cell-based
Outline: (§1)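 Endogenous let-7 target proteins (HMGA2, IMP1, Ras, Lin28a) detected by Western blot in JAR or PA-1 cells after 24 h compound treatment.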

[4] = system: JAR; assay: Increase in mature let-7g level in Lin28a/b knockdown human JAR cells at 10 uM after 20 hrs by qRT-PCR analysis; format: functional, cell-based
Outline: (§2)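 Lin28 knocked-down JAR cells treated for 20 h; let-7 levels measured against U6 snRNA endogenous control; 2 biological replicates.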

[5] = biological target: T3, Protein lin-28 homolog A (Homo sapiens) (UniProt Q9H9Z2); assay: Inhibition of Lin28a in human PA1 cells assessed as reduction in Lin28 expression at 10 uM after 24 hrs by Western blot analysis; format: cell-based; outline: as §1
T3 sequence (whole entry): T1 sequence (Q9H9Z2 whole entry)

[6] = biological target: T2, Protein lin-28 homolog A/B (Homo sapiens); assay: Inhibition of Lin28a/Lin28b in human JAR cells assessed as reduction in Ras expression at 5 to 10 uM after 24 hrs by Western blot analysis; format: cell-based; outline: as §1
[7] = biological target: T3, Protein lin-28 homolog A (Homo sapiens); assay: Inhibition of Lin28a in human PA1 cells assessed as reduction in Ras expression at 10 uM after 24 hrs by Western blot analysis; format: cell-based; outline: as §1
[8] = system: PA-1; assay: Increase in mature let-7g level in Lin28a CRISPR-Cas9 knockout human PA1 cells at 10 uM after 20 hrs by qRT-PCR analysis; format: functional, cell-based
Outline: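 PA-1 cells with Lin28a fully knocked out by CRISPR/Cas9 editing (clonal lines) treated for 20 h; let-7 levels normalized to U6 snRNA; 2 technical replicates.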

[9] = biological target: T2, Protein lin-28 homolog A/B (Homo sapiens); assay: Inhibition of Lin28a/Lin28b in human JAR cells assessed as increase in mature let-7f level after 20 hrs by TRIzol dye based qRT-PCR analysis; format: cell-based
Outline: (§3)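 JAR cells (express Lin28a and Lin28b) exposed to compound for 20 h; miRNA levels quantified with U6 snRNA as endogenous control; three or more biological replicates, standard deviation, paired two-tailed t test.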

[10] = system: JAR; assay: Effect on miR-20b level in human JAR cells at 5 to 10 uM after 20 hrs by TRIzol dye based qRT-PCR analysis; format: functional, cell-based; outline: as §3
[11] = system: JAR; assay: Cytotoxicity against human JAR cells after 24 hrs by WST assay; format: functional, cell-based
[12] = system: JAR; assay: Increase in mature let-7i level in Lin28a/b knockdown human JAR cells at 10 uM after 20 hrs by qRT-PCR analysis; format: functional, cell-based; outline: as §2
[13] = biological target: T2, Protein lin-28 homolog A/B (Homo sapiens); assay: Inhibition of Lin28a/Lin28b in human JAR cells assessed as reduction in HMGA2 expression after 20 hrs by dual-luciferase reporter gene assay
[14] = biological target: T3, Protein lin-28 homolog A (Homo sapiens); assay: Inhibition of PreE-let-7a-1-BHQ2 binding to recombinant human N-terminal His6-tagged/Cy3-labelled Lin28a expressed in Escherichia coli Rosetta2 (DE3) pLysS measured after 30 to 60 mins by FRET assay
[15] = biological target: T3, Protein lin-28 homolog A (Homo sapiens); assay: Inhibition of pre-let-7g binding to recombinant human N-terminal His6-tagged Lin28a expressed in Escherichia coli Rosetta2 (DE3) pLysS assessed as increase in dicer-mediated pre-let-7g microRNA maturation at 5 to 10 uM measured after 40 mins by SYBR green2 dye based fluorescence assay
[16] = biological target: T3, Protein lin-28 homolog A (Homo sapiens); assay: Inhibition of biotinylated-preE-let-7g binding to Lin28a in human JAR cells by pull down assay; format: cell-based
Outline: (§4)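 5′-Biotinylated preE-let-7g is immobilized on streptavidin beads and incubated with proteome from JAR human choriocarcinoma cells, which express Lin28a and Lin28b. Test compound is present during binding, and target engagement is judged by the proteins pulled down.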

[17] = biological target: T3, Protein lin-28 homolog A (Homo sapiens); assay: Inhibition of Lin28a in human PA1 cells assessed as increase in mature let-7i level at 10 uM after 20 hrs by TRIzol dye based qRT-PCR analysis; format: cell-based
Outline: (§5)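 PA-1 ovarian teratocarcinoma cells (express Lin28a) treated for 20 h; let-7 quantified relative to U6 snRNA; 4 biological replicates, standard deviation, paired two-tailed t test.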

[18] = biological target: T2, Protein lin-28 homolog A/B (Homo sapiens); assay: Inhibition of Lin28a/Lin28b in human paclitaxel-resistant JAR cells assessed as potentiation of paclitaxel induced cytotoxicity at 10 uM pretreated for 30 hrs followed by paclitaxel addition and measured after 72 hrs by WTS assay
Outline: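 Paclitaxel-resistant JAR persister cells, enriched by cytotoxic paclitaxel exposure and regrowth without drug. Cells pretreated 30 h with compound, then given paclitaxel for 72 h without compound; WST viability used to derive the paclitaxel IC50.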

[19] = biological target: T2, Protein lin-28 homolog A/B (Homo sapiens); assay: Inhibition of Lin28a/Lin28b in human MCF7 cells assessed as reduction in HMGA2 expression at 10 uM after 24 hrs by Western blot analysis; format: cell-based
[20] = biological target: T3, Protein lin-28 homolog A (Homo sapiens); assay: Binding affinity to recombinant human N-terminal His6-tagged Lin28a zinc knuckle domain expressed in Escherichia coli Rosetta2 (DE3) pLysS at 0.625 to 10 uM by surface plasmon resonance analysis
[21] = biological target: T2, Protein lin-28 homolog A/B (Homo sapiens); assay: Inhibition of Lin28a/Lin28b in human JAR cells assessed as increase in mature let-7g level after 20 hrs by TRIzol dye based qRT-PCR analysis; format: cell-based; outline: as §3
[22] = system: JAR; assay: Increase in mature let-7d level in Lin28a/b knockdown human JAR cells at 10 uM after 20 hrs by qRT-PCR analysis; format: functional, cell-based; outline: as §2
[23] = biological target: T3, Protein lin-28 homolog A (Homo sapiens); assay: Inhibition of Lin28a in human PA1 cells assessed as increase in mature let-7g level at 10 uM after 20 hrs by TRIzol dye based qRT-PCR analysis; format: cell-based; outline: as §5
[24] = biological target: Heterogeneous nuclear ribonucleoprotein A1 (Homo sapiens) (UniProt P09651); assay: Inhibition of biotinylated-preE-let-7g binding to hnRNPA1 in human JAR cells by pull down assay; format: cell-based; outline: as §4
Heterogeneous nuclear ribonucleoprotein A1 (Homo sapiens), sequence (P09651 whole entry): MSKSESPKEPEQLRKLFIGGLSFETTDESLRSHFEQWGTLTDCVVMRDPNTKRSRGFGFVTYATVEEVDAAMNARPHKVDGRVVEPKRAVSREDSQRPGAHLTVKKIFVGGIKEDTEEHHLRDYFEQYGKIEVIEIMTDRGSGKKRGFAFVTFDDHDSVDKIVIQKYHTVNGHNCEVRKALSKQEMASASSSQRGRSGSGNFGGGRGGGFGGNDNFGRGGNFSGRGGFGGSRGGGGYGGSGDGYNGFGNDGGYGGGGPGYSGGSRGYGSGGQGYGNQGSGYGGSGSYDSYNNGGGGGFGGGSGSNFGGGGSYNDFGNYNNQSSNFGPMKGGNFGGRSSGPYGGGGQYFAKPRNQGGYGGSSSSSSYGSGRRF

[25] = biological target: T2, Protein lin-28 homolog A/B (Homo sapiens); assay: Inhibition of Lin28a/Lin28b in human MCF7 cells assessed as reduction in IMP1 expression at 10 uM after 24 hrs by Western blot analysis; format: cell-based

- Kd [1]: 5.9 µM
- inhibition [2]: Active
- inhibition [3]: Active
- inhibition [5]: Active
- inhibition [6]: Active
- inhibition [7]: Active
- inhibition [9]: Dose-dependent effect
- inhibition [13]: Dose-dependent effect
- inhibition [14]: Dose-dependent effect
- inhibition [15]: Active
- inhibition [16]: Dose-dependent effect
- inhibition [17]: Active
- inhibition [19]: inactive
- Activity [20]: inactive
- inhibition [21]: Dose-dependent effect
- inhibition [23]: Active
- inhibition [24]: inactive
- inhibition [25]: inactive
Compound: NC(=O)c1c(Nc2ccc(Cl)cc2Cl)[nH]c2c(Cl)ccc(Cl)c2c1=O
- Activity [4]: inactive
- Activity [8]: inactive
- Activity [10]: inactive
- Activity [11]: Active
- Activity [12]: inactive
- inhibition [18]: Active
- Activity [22]: inactive
